Experiments:
Format in all cases: functional
[1] = system: HCT-15; experiment: Growth inhibition of human HCT15 cells incubated for 48 hrs by sulforhodamine B assay; settings: HCT-15, 48 h
Procedure, shortened: (§1)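 NCI-60 five-dose mode: five tenfold dilutions (0.01, 0.1, 1, 10, 100 µM) are applied for 48 h to cells in RPMI 1640 with 5% FBS at 37 °C. Endpoint is TCA fixation with sulforhodamine B read at 515 nm. % growth comes from the 0 h and control absorbances. GI50 is the concentration giving a 50% reduction in net cell growth.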

[2] = system: SNB-75; experiment: Growth inhibition of human SNB75 cells incubated for 48 hrs by sulforhodamine B assay; settings: SNB-75, 48 h
Procedure, shortened: (§2)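 NCI-60 five-dose SRB assay. Cells were exposed for 48 h to tenfold dilutions of 0.01, 0.1, 1, 10 and 100 µM, in RPMI 1640 with 5% FBS. Plates fixed with TCA at the time of drug addition served as the time-zero reference. GI50 is the concentration giving a 50% reduction in net growth. TGI is total growth inhibition. LC50 is a net 50% loss of the initial cells.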

[3] = system: OVCAR-4; experiment: Growth inhibition of human OVCAR4 cells incubated for 48 hrs by sulforhodamine B assay; settings: OVCAR-4, 48 h
Procedure, shortened: (§3)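 NCI-60 five-dose SRB assay in RPMI 1640 with 5% FBS, 37 °C, 5% CO2. Compound given at five tenfold dilutions, 0.01–100 µM, for 48 h. Adherent cells fixed with TCA, suspension cells with 16% final TCA. Bound SRB read at 515 nm and growth calculated against time-zero and untreated controls. GI50 taken from dose–response curves as the concentration giving a 50% decrease in net cell growth.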

[4] = system: NCI/ADR-RES; experiment: Growth inhibition of human NCI/ADR-RES cells incubated for 48 hrs by sulforhodamine B assay; procedure, shortened: as §3
[5] = system: A498; experiment: Growth inhibition of human A498 cells incubated for 48 hrs by sulforhodamine B assay; settings: A498, 48 h; procedure, shortened: as §1
[6] = system: UO-31; experiment: Growth inhibition of human UO31 cells incubated for 48 hrs by sulforhodamine B assay; settings: UO-31, 48 h; procedure, shortened: as §2
[7] = system: SNB-75; experiment: Induction of apoptosis in human SNB75 cells assessed as necrosis at 2 uM incubated for 24 hrs by annexin V FITC and propidium iodide based flow cytometry (reference value: 0.44 %)
[8] = system: SR; experiment: Growth inhibition of human SR cells assessed as cell viability at 100 uM incubated for 48 hrs by sulforhodamine B assay; settings: read-out: Activity
[9] = system: CCRF-CEM; experiment: Growth inhibition of human CCRF-CEM cells assessed as cell viability at 100 uM incubated for 48 hrs by sulforhodamine B assay; settings: read-out: Activity
[10] = system: MCF7; experiment: Growth inhibition of human MCF7 cells assessed as cell viability at 1 uM incubated for 48 hrs by sulforhodamine B assay; settings: MCF7, 48 h, read-out: Activity
[11] = system: 786-0; experiment: Growth inhibition of human 786-0 cells assessed as cell viability at 1 uM incubated for 48 hrs by sulforhodamine B assay; settings: 786-0, 48 h, read-out: Activity; procedure, shortened: as §1
[12] = system: MDA-MB-435; experiment: Growth inhibition of human MDA-MB-435 cells assessed as cell viability at 1 uM incubated for 48 hrs by sulforhodamine B assay; settings: MDA-MB-435, 48 h, read-out: Activity
[13] = system: HCT-116; experiment: Growth inhibition of human HCT116 cells assessed as cell viability at 1 uM incubated for 48 hrs by sulforhodamine B assay; settings: HCT-116, 48 h, read-out: Activity
[14] = system: BT-549; experiment: Growth inhibition of human BT549 cells assessed as cell viability at 0.1 uM incubated for 48 hrs by sulforhodamine B assay; settings: BT-549, 48 h, read-out: Activity
[15] = system: OVCAR-5; experiment: Growth inhibition of human OVCAR5 cells assessed as cell viability at 0.1 uM incubated for 48 hrs by sulforhodamine B assay; settings: OVCAR-5, 48 h, read-out: Activity
[16] = system: OVCAR-4; experiment: Growth inhibition of human OVCAR4 cells assessed as cell viability at 0.1 uM incubated for 48 hrs by sulforhodamine B assay; settings: OVCAR-4, 48 h, read-out: Activity
[17] = system: UACC-62; experiment: Growth inhibition of human UACC62 cells assessed as cell viability at 0.1 uM incubated for 48 hrs by sulforhodamine B assay; settings: UACC-62, 48 h, read-out: Activity
[18] = system: NCI-H522; experiment: Growth inhibition of human NCI-H522 cells assessed as cell viability at 0.1 uM incubated for 48 hrs by sulforhodamine B assay; settings: NCI-H522, 48 h, read-out: Activity
[19] = system: CCRF-CEM; experiment: Growth inhibition of human CCRF-CEM cells assessed as cell viability at 0.1 uM incubated for 48 hrs by sulforhodamine B assay; settings: read-out: Activity
[20] = system: MCF7; experiment: Growth inhibition of human MCF7 cells assessed as cell viability at 0.001 uM incubated for 48 hrs by sulforhodamine B assay relative to control; settings: MCF7, 48 h, read-out: Activity
[21] = system: RXF 393; experiment: Growth inhibition of human RXF393 cells assessed as cell viability at 0.001 uM incubated for 48 hrs by sulforhodamine B assay relative to control; settings: RXF 393, 48 h, read-out: Activity
[22] = system: OVCAR-4; experiment: Growth inhibition of human OVCAR4 cells assessed as cell viability at 0.001 uM incubated for 48 hrs by sulforhodamine B assay relative to control; settings: OVCAR-4, 48 h, read-out: Activity
[23] = system: KM12; experiment: Growth inhibition of human KM12 cells assessed as cell viability at 0.001 uM incubated for 48 hrs by sulforhodamine B assay relative to control; settings: KM12, 48 h, read-out: Activity
[24] = system: NCI-H522; experiment: Growth inhibition of human NCI-H522 cells assessed as cell viability at 0.001 uM incubated for 48 hrs by sulforhodamine B assay relative to control; settings: NCI-H522, 48 h, read-out: Activity
[25] = system: HOP-92; experiment: Growth inhibition of human HOP92 cells assessed as cell viability at 0.001 uM incubated for 48 hrs by sulforhodamine B assay relative to control; settings: HOP-92, 48 h, read-out: Activity
[26] = read-out: LC50 (the source's name)
[27] = read-out: pLC50 (the source's name) (converted)

`CC1=C(C(=O)OCc2ccccc2)C(c2ccc3c(c2)OCO3)n2c(nc3ccccc32)N1` (racemic) was tested, and the GI50 ([1]; read-out: GI50) was 0.37 µM, the LC50 (concentration causing 50% net cell kill) ([1]; read-out: LC50) was greater than 100 µM and the TGI ([1]; read-out: TGI) was greater than 100 µM. It also gave a GI50 ([1]; read-out: pGI50 (converted)) of 0.372 µM, an LC50 (concentration causing 50% net cell kill) ([1]; read-out: pLC50 (converted)) greater than 100 µM and a TGI ([1]; read-out: pTGI) greater than 100 µM. The GI50 ([2]; read-out: GI50) was 0.22 µM, the LC50 (concentration giving 50% net loss of initial cells) ([2]; read-out: LC50) was greater than 100 µM and the TGI ([2]; read-out: TGI) was 0.8 µM. It also gave a GI50 ([2]; read-out: pGI50 (converted)) of 0.214 µM, an LC50 (concentration giving 50% net loss of initial cells) ([2]; read-out: pLC50 (converted)) greater than 100 µM and a TGI ([2]; read-out: pTGI (converted)) of 0.794 µM. For the same molecule, the GI50 ([3]; read-out: GI50) was 13.3 µM, the CC50 [3, 26] was greater than 100 µM and the TGI ([3]; read-out: TGI) was greater than 100 µM. For the same molecule, the GI50 ([3]; read-out: pGI50 (converted)) was 13.2 µM, the CC50 [3, 27] was greater than 100 µM and the TGI ([3]; read-out: pTGI) was greater than 100 µM. For the same molecule, the GI50 ([4]; read-out: GI50) was 0.33 µM, the CC50 [4, 26] was greater than 100 µM and the TGI ([4]; read-out: TGI) was greater than 100 µM. The GI50 ([4]; read-out: pGI50 (converted)) was 0.331 µM, the CC50 [4, 27] was greater than 100 µM and the TGI ([4]; read-out: pTGI) was greater than 100 µM. The GI50 ([5]; read-out: GI50) was 0.36 µM, the CC50 [5, 26] was greater than 100 µM and the TGI ([5]; read-out: TGI) was greater than 100 µM. The GI50 ([5]; read-out: pGI50 (converted)) was 0.363 µM, the CC50 [5, 27] was greater than 100 µM and the TGI ([5]; read-out: pTGI) was greater than 100 µM. It also gave a GI50 ([6]; read-out: GI50) of 0.59 µM, a CC50 [6, 26] greater than 100 µM and a GI50 ([6]; read-out: pGI50 (converted)) of 0.589 µM. The CC50 [6, 27] was greater than 100 µM, the TGI ([6]; read-out: pTGI (converted)) was 63.1 µM and the Activity [7] was 2.05%. The viability at 100 µM [8] was 38%, the viability at 100 µM [9] was 18% and the viability at 1 µM [10] was 14%. For the same molecule, the viability at 1 µM [11] was 27%, the viability at 1 µM [12] was -39% and the viability at 1 µM [13] was 26%. For the same molecule, the viability at 0.1 µM [14] was 87%, the viability at 0.1 µM [15] was 100% and the viability at 0.1 µM [16] was 90%. For the same molecule, the viability at 0.1 µM [17] was 80%, the viability at 0.1 µM [18] was 57% and the viability at 0.1 µM [19] was 98%. It also gave a viability at 0.001 µM [20] of 86%, a viability at 0.001 µM [21] of 92% and a viability at 0.001 µM [22] of 82%. It also gave a viability at 0.001 µM [23] of 91%, a viability at 0.001 µM [24] of 78% and a viability at 0.001 µM [25] of 67%.

Reference: ChEMBL document CHEMBL4406880, “Design, synthesis, and bioactivity of dihydropyrimidine derivatives as kinesin spindle protein inhibitors” (Bioorg Med Chem, 2019)
